From PubChem
The list is not random: actives were taken first. Their share in the collection is about 1.5%.
CRFBP-R2 block: antagonists of CRF-binding protein/CRF-R2 receptor complex | HEK293 CRF-R2/CRF-BP, CRF-induced calcium fluorescence | inhibition, % at 11.8 µM | 350,000 tested, 0.59% active | AID 588475;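 active = inhibition of the ligand-induced calcium signal above about 50% at the single tested concentration, limit read from the data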
PKA-R1A act: PKA-R1A complex activation. P00514+P68181. PKA-R1A dissociation, Cy5-IP20 fluorescence polarization; scaled: DMSO 0%, 113 µM cGMP 100%. activation, % at 11.4 µM. 340,000 tested, 0.083% active. AID 504707;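 active = percent activation above the mean of all tested compounds plus 3 SD, cut at about 19% in these data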;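 also: higher means more PKAc released from R1A so a rise in polarization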
PKA-R2B act: activates the human PKA-R2B holoenzyme complex. P22694+P31323. PKA-R2B holoenzyme dissociation, Cy5-IP20 fluorescence polarization; R2B truncated from residue 108, S112A mutant; 0% DMSO only, 100% 113 µM cGMP. activation, % at 11.4 µM. 340,000 tested, 0.079% active. AID 504700;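 active = activation above a cutoff set at the mean over all compounds plus 3 SD, cut at about 18% in these data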;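 also: higher means more holoenzyme dissociation and a rise in polarization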
S100A4 inh HTS: inhibitors of human S100A4 binding to myosin IIA peptide | P26447 | S100A4/TAMRA-MyoIIA peptide fluorescence polarization | inhibition, % at 10.7 µM | 360,000 tested, 0.14% active | AID 652163;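 active = mean inhibition of at least 70% across replicates, with every replicate also reaching that level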
Target sequence (P26447 whole entry, looked up): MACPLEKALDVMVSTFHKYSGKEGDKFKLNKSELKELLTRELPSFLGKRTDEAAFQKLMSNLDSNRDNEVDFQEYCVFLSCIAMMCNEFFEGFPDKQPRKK
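Test system: S100A4 monomer protein; Medium: HEPES pH 7.2 with CaCl2, KCl, NaCl, DTT, Triton; Probe or stimulus: TAMRA-labelled myosin IIA heavy-chain peptide probe, 5 nM; Doses: one dose per compound; Times: polarization read 5 min after assay mix addition, stable 5–60 min; Benchmarks: neutral control DMSO, positive control TFP.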
SIRT5 inh: inhibitors of human sirtuin-5 desuccinylase; Q9NXA8; Purified SirT5, succinyl-peptide AMC, trypsin-coupled fluorescence; inhibition, % at 15 µM; 330,000 tested, 1.1% active; AID 652115; in the data active = inhibition above about 15%
Target sequence (Q9NXA8 whole entry, looked up): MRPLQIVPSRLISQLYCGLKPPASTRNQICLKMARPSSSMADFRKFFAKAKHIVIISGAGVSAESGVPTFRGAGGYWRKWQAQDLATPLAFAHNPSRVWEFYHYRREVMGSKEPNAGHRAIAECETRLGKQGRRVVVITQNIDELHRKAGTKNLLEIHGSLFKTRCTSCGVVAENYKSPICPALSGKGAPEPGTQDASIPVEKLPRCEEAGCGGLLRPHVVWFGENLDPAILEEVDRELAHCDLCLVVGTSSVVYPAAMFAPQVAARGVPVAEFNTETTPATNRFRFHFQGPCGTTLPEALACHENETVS
Numbers without * were called inactive; nt = no result given; ! = a repeat was not active.

SMILES	CRFBP-R2 block	PKA-R1A act	PKA-R2B act	S100A4 inh HTS	SIRT5 inh
C[C@H](CO)N1C[C@H](C)[C@@H](CN(C)Cc2ccccc2)Oc2cc(C3=CCCC3)ccc2S1(=O)=O	nt	nt	nt	-12.8	16.8*
CCOc1ccc(-c2cc(N3C(=O)Nc4ccccc4N3O)n[nH]2)cc1	5.6	1.7	0.3	-2.7	0.4
CC(C)CC#Cc1ccc2c(c1)O[C@H](CN(C)C(=O)C1CCCCC1)[C@@H](C)CN([C@H](C)CO)S2(=O)=O	nt	nt	nt	-2.9	21.5*
COc1ccc(S(=O)(=O)N(C)C[C@H]2OCc3ccccc3-c3c(n(C)c4ccccc34)C(=O)N([C@H](C)CO)C[C@@H]2C)cc1	nt	nt	nt	6.6	-2.3
Oc1ccccc1N=Cc1c(O)ccc2ccccc12	-112.5	-3.5	4.4	-5.4	23.1*
O=C1/C(=C/c2ccc([N+](=O)[O-])cc2)Oc2cc(O)ccc21	29.3	9.9	6.5	-11.1	16.0*
C[C@H](CO)N1C[C@H](C)[C@@H](CN(C)Cc2ccncc2)OCCCC[C@H](C)Oc2ccc(NC(=O)Nc3ccc4c(c3)OCO4)cc2C1=O	nt	nt	nt	7.5	15.7*
CCN(Cc1ccccc1)S(=O)(=O)CCNC(=O)c1ccc(OC)cc1	6.6	-2.9	-6.1	-7.4	35.0*
Cc1ccc(NS(=O)(=O)c2ccc(C(=O)Nc3nncs3)cc2)cc1	110.5*	-5.7	-5.8	-1.4	-2.2
CO[C@H]1CN(C)C(=O)c2cc(NC(=O)NC(C)C)ccc2OC[C@H](C)N(S(C)(=O)=O)C[C@H]1C	nt	nt	nt	11.3	-2.5
CCC(=O)N1CC2(C1)[C@H](c1ccccc1)[C@H](CO)N2C(=O)NC(C)C	nt	nt	nt	3.4	-4.5
COc1ccc(S(=O)(=O)N(C)C[C@H]2OCCCC[C@H](C)Oc3ccc(NS(=O)(=O)c4ccccc4)cc3C(=O)N([C@H](C)CO)C[C@H]2C)cc1	nt	nt	nt	-14.0	14.2
C[C@@H]1CCCCO[C@H](CN(C)Cc2ccc3c(c2)OCO3)[C@H](C)CN([C@H](C)CO)C(=O)c2cc(NC(=O)Nc3ccc(F)cc3)ccc2O1	nt	nt	nt	-2.3	4.9
Cc1ccc(NC(=O)CCNS(=O)(=O)c2ccc3c(c2)oc(=O)n3C)cc1	-7.9	1.0	-2.4	nt	nt
Cc1cc(C)cc(OCCNC(=O)c2cc(S(=O)(=O)N3CCOCC3)ccc2F)c1	-2.7	5.2	-6.4	0.5	17.4*
C[C@@H]1CN([C@H](C)CO)C(=O)Cc2cc(NS(C)(=O)=O)ccc2O[C@@H]1CN(C)CC1CC1	nt	nt	nt	18.7	16.5*
CCOC(=O)/C(=N/Nc1ccc(OC)cc1)Sc1nnc(CCc2ccccc2)n1-c1ccccc1	-3.3	-3.7	6.8	-3.4	21.5*
COc1ccc(CC(=O)NC(C)c2nnc(SCCOc3ccc(OC)cc3)n2C)cc1 (stereo not drawn)	1.5	-6.5	-0.3	-0.5	29.3*
C[C@@H]1CN([C@H](C)CO)C(=O)Cc2cc(NC(=O)Nc3ccc(C(F)(F)F)cc3)ccc2O[C@@H]1CN(C)Cc1ccc(C(=O)Nc2ccccc2N)cc1	nt	nt	nt	-2.8	-0.3
CCS(=O)(=O)Nc1cccc(C2=NN(C(C)=O)C(c3cccs3)C2)c1 (stereo not drawn)	9.1	10.4	2.3	0.8	-0.6
CC(=O)NC(Cc1cccc(C)c1)C(=O)NC1CCN(c2ncccc2[N+](=O)[O-])CC1 (stereo not drawn)	56.7*	3.7	5.7	-1.6	-1.0
C[C@@H]1CN([C@@H](C)CO)C(=O)c2cc(C#Cc3cccc(F)c3)cnc2O[C@@H]1CN(C)C(=O)C1CCCCC1	nt	nt	nt	-9.2	8.3
CCCNC(=O)N(C)C[C@H]1Oc2ncc(-c3cccc(C#N)c3)cc2C(=O)N([C@H](C)CO)C[C@@H]1C	nt	nt	nt	-16.1	-0.5
C[C@@H]1CN([C@@H](C)CO)C(=O)c2c(c3ccccc3n2C)-c2ccccc2CO[C@@H]1CN(C)Cc1cccc2c1OCCCO2	nt	nt	nt	-28.5	24.6*
C[C@H](CO)N1C[C@H](C)[C@H](CN(C)Cc2ccccc2)OCc2ccccc2-c2c(n(C)c3ccccc23)C1=O	nt	nt	nt	-4.2	-0.6
SMILES	CRFBP-R2 block	PKA-R1A act	PKA-R2B act	S100A4 inh HTS	SIRT5 inh
Cc1cc(C)n(C(=O)CNC(=O)c2cccc(Cl)c2)n1	-2.7	-19.8	-7.3	0.1	1.3
C[C@H]1CN([C@@H](C)CO)C(=O)c2c(c3ccccc3n2C)-c2ccccc2CO[C@@H]1CN(C)Cc1cccc2c1OCCCO2	nt	nt	nt	-2.0	19.4*
Cc1cccc2sc(NC(=O)C3CC3)nc12	-6.4	-1.0	0.3	2.0	23.8*
COc1ccc(CNC(=O)c2nc(S(=O)(=O)Cc3ccccc3)ncc2Cl)cc1	10.0	-7.0	-2.8	-2.3	20.6*
O=C(Nc1ccccc1Cc1ccccc1)c1ccccc1NS(=O)(=O)c1ccc(Cl)s1	104.8*	-6.1	2.2	nt	nt
C[C@@H]1CN([C@@H](C)CO)C(=O)c2cc(-c3cccc(F)c3)cnc2O[C@@H]1CN(C)Cc1ccncc1	nt	nt	nt	3.4	20.9*
Cc1ccc(S(=O)(=O)Nc2ccc3c(c2)C(=O)N(C)[C@H]2CC[C@H](CC(=O)O)O[C@@H]2CO3)cc1	nt	nt	nt	-1.4	0.6
CCCC#Cc1ccc2c(c1)O[C@H](CN(C)C(=O)c1ccccc1F)[C@@H](C)CN([C@@H](C)CO)S2(=O)=O	nt	nt	nt	9.6	18.5*
CC=Cc1ccc2n(c1=O)C[C@@H]1[C@@H](CO)[C@H](C(=O)NCCC)[C@H]2N1Cc1ccccc1 (mixture of isomers)	nt	nt	nt	4.4	-4.7
COc1ccc(NC(=O)Nc2ccc3c(c2)C(=O)N([C@@H](C)CO)C[C@H](C)[C@H](CN(C)Cc2ccc(Cl)c(Cl)c2)O3)cc1	nt	nt	nt	1.2	18.8*
C[C@H](CO)N1C[C@H](C)[C@@H](CN(C)Cc2ccc(-c3ccccc3)cc2)Oc2c(NS(=O)(=O)c3ccccc3)cccc2C1=O	1.6	4.9	-5.4	14.7	15.6*!
O=C(c1ccc(F)cc1)N(Cc1ccco1)C1CCS(=O)(=O)C1 (stereo not drawn)	3.8	-0.5	0.9	-5.4	-1.5
C[C@@H]1CN([C@H](C)CO)C(=O)c2c(c3ccccc3n2C)-c2ccccc2CO[C@H]1CN(C)S(=O)(=O)c1ccccc1	nt	nt	nt	131.4*	7.5
O=C(C1CCOCC1)N1CC(=O)N2[C@H](CO)[C@@H](c3ccc(C#CCc4ccccc4)cc3)[C@H]2C1	nt	nt	nt	-0.8	16.5*
CCC(=O)Nc1ccc2c(c1)OC[C@@H](C)N(Cc1cccc(F)c1)C[C@@H](C)[C@H](OC)CN(C)C2=O	nt	nt	nt	24.7	3.4
O=C(C[C@H]1C=C[C@H](NC(=O)c2cccc(F)c2)[C@@H](CO)O1)NCCN1CCCC1	nt	nt	nt	9.7	-1.0
COCC(=O)Nc1ccc2c(c1)C(=O)N(C)[C@@H]1CC[C@H](CC(=O)NCCc3ccccc3)O[C@H]1CO2	nt	nt	nt	-3.3	2.1
C[C@@H]1CN([C@@H](C)CO)C(=O)c2cc(NC(=O)CCC(F)(F)F)ccc2O[C@@H]1CN(C)C(=O)Nc1ccc(F)cc1	nt	nt	nt	95.5*	-0.4
CCn1c(=O)cc(OCC(=O)NCCc2ccc(OC)c(OC)c2)c2ccccc21	12.6	-0.7	10.0	-9.8	20.3*
